In ChEMBL document CHEMBL1137451, “Synthesis and evaluation of antifungal properties of a series of the novel 2-amino-5-oxo-4-phenyl-5,6,7,8-tetrahydroquinoline-3-carbonitrile and its analogues” (Bioorg Med Chem, 2007):
In brackets after ≈: the same amount, converted by molar mass. Activity calls are given as the source filed them. The rule behind the calls is not given here.

Key:
Candida albicans [1] = experiment: Antifungal activity against Candida albicans 1 at 60 ug/disc after 24 hrs by disc diffusion method; format: functional; conditions: read-out: IZ
How it was run: (§1)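 Yeast suspensions (C. albicans strains 1, 2) and mycelial suspensions (F. oxysporum strains 1, 2; Mucor sp.) spread on YPG (0.3% yeast extract, 0.5% peptone, 1% glucose) or PDA agar. Compound applied on filter-paper discs at the stated amount; 28 °C, 24 h. Read-out is inhibition zone diameter. Controls: 50% v/v DMSO vehicle, cycloheximide, amphotericin B.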

Mucor [2] = experiment: Antifungal activity against Mucor at 100 ug/disc after 24 hrs by disc diffusion method; format: functional; conditions: read-out: IZ; how it was run: as §1
Candida albicans [3] = experiment: Antifungal activity against Candida albicans 1 after 24 hrs by disc diffusion method; format: functional
How it was run: (§2)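 Disc diffusion on Candida albicans strains 1 and 2 (yeast suspension), Fusarium oxysporum strains 1 and 2 and Mucor sp. (mycelial suspension), spread on YPG or PDA agar. Compound at graded amounts per filter-paper disc, 28 °C for 24 h. MIC taken as the lowest amount giving a 2 mm inhibition zone. Controls: 50% v/v DMSO vehicle, cycloheximide, amphotericin B.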

Fusarium oxysporum [4] = experiment: Antifungal activity against Fusarium oxysporum 2 at 100 ug/disc after 24 hrs by disc diffusion method; format: functional; conditions: read-out: IZ; how it was run: as §1
Fusarium oxysporum [5] = experiment: Antifungal activity against Fusarium oxysporum 2 at 60 ug/disc after 24 hrs by disc diffusion method; format: functional; conditions: read-out: IZ; how it was run: as §1
Candida albicans [6] = experiment: Antifungal activity against Candida albicans 2 after 24 hrs by disc diffusion method; format: functional; how it was run: as §2
Mucor [7] = experiment: Antifungal activity against Mucor at after 24 hrs by disc diffusion method; format: functional; how it was run: as §2
Candida albicans [8] = experiment: Antifungal activity against Candida albicans 1 at 40 ug/disc after 24 hrs by disc diffusion method; format: functional; conditions: for zone of inhibition at 40 µg/disc: read-out: IZ; how it was run: as §1
Fusarium oxysporum [9] = experiment: Antifungal activity against Fusarium oxysporum 1 after 24 hrs by disc diffusion method; format: functional; how it was run: as §2
Candida albicans [10] = experiment: Antifungal activity against Candida albicans 1 at 100 ug/disc after 24 hrs by disc diffusion method; format: functional; conditions: read-out: IZ; how it was run: as §1
Fusarium oxysporum [11] = experiment: Antifungal activity against Fusarium oxysporum 2 at 40 ug/disc after 24 hrs by disc diffusion method; format: functional; conditions: for zone of inhibition at 40 µg/disc: read-out: IZ; how it was run: as §1
Candida albicans [12] = experiment: Antifungal activity against Candida albicans 2 at 60 ug/disc after 24 hrs by disc diffusion method; format: functional; conditions: read-out: IZ; how it was run: as §1
Candida albicans [13] = experiment: Antifungal activity against Candida albicans 2 at 100 ug/disc after 24 hrs by disc diffusion method; format: functional; conditions: read-out: IZ; how it was run: as §1
Mucor [14] = experiment: Antifungal activity against Mucor at 60 ug/disc after 24 hrs by disc diffusion method; format: functional; conditions: read-out: IZ; how it was run: as §1
Fusarium oxysporum [15] = experiment: Antifungal activity against Fusarium oxysporum 1 at 60 ug/disc after 24 hrs by disc diffusion method; format: functional; conditions: read-out: IZ; how it was run: as §1
Fusarium oxysporum [16] = experiment: Antifungal activity against Fusarium oxysporum 1 at 100 ug/disc after 24 hrs by disc diffusion method; format: functional; conditions: read-out: IZ; how it was run: as §1
Fusarium oxysporum [17] = experiment: Antifungal activity against Fusarium oxysporum 1 at 40 ug/disc after 24 hrs by disc diffusion method; format: functional; conditions: for zone of inhibition at 40 µg/disc: read-out: IZ; how it was run: as §1
Benjaminiella poitrasii [18] = experiment: Inhibition of Benjaminiella poitrasii chitin synthase at 4 ug/mL
How it was run: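 Chitin synthase from Benjaminiella poitrasii measured with and without compound at 4 µg/ml, using a non-radioactive chitin synthase assay. Nikkomycin Z used as reference.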

Benjaminiella poitrasii [19] = experiment: Inhibition of yeast hypha transition at 20 ug/mL after 4 hrs
Candida albicans [20] = experiment: Antifungal activity against Candida albicans 2 at 40 ug/disc after 24 hrs by disc diffusion method; format: functional; conditions: for zone of inhibition at 40 µg/disc: read-out: IZ; how it was run: as §1
Fusarium oxysporum [21] = experiment: Antifungal activity against Fusarium oxysporum 2 after 24 hrs by disc diffusion method; format: functional; how it was run: as §2
Mucor [22] = experiment: Antifungal activity against Mucor at 40 ug/disc after 24 hrs by disc diffusion method; format: functional; conditions: for zone of inhibition at 40 µg/disc: read-out: IZ; how it was run: as §1
Hep 3B2 [23] = experiment: Antiproliferative activity against human Hep3B cells at 1 mg/mL assessed as cell viability by MTT assay; format: functional, cell-based
How it was run: (§3)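 Hep3B or MCF-7 cells in MEM with 10% heat-inactivated FBS at 37 °C, 5% CO2, seeded 10,000/well and left to adhere 24 h. Exposed 48 h to compound diluted from 4 mg/ml DMSO stock, then 24 h in fresh medium. MTT (1 mg/ml, 4 h), formazan dissolved in 2-propanol, read at 570 nm (630 nm reference). DMSO-only wells set as 100% growth; triplicates.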

MCF7 [24] = experiment: Antiproliferative activity against human MCF7 cells at 1 mg/mL assessed as cell viability by MTT assay; format: functional, cell-based; how it was run: as §3
Hep 3B2 [25] = experiment: Antiproliferative activity against human Hep3B cells upto 400 ug/mL assessed as cell viability by MTT assay; format: functional, cell-based; how it was run: as §3
MCF7 [26] = experiment: Antiproliferative activity against human MCF7 cells assessed as cell viability by MTT assay; format: functional, cell-based
How it was run: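 MCF-7 cells in MEM with 10% FBS, 37 °C, 5% CO2, seeded 10,000/well, adhered 24 h. Treated 48 h at 0, 1, 10, 100, 1000 or 2000 µg/ml (DMSO stock diluted in medium), then 24 h recovery. MTT 4 h, 2-propanol solubilisation, A570 against 630 nm. DMSO carrier set as 100% growth; IC50 taken from the dose curve; triplicates.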

| MIC (Candida albicans [3]) [µg/disc] | MIC (Candida albicans [6]) [µg/disc] | MIC (Mucor [7]) [µg/disc] | MIC (Fusarium oxysporum [9]) [µg/disc] | inhibition (Benjaminiella poitrasii [18]) [%] | MIC (Fusarium oxysporum [21]) [µg/disc] | SMILES | zone of inhibition at 60 µg/disc (Candida albicans [1]) [mm] | zone of inhibition at 100 µg/disc (Mucor [2]) [mm] | zone of inhibition at 100 µg/disc (Fusarium oxysporum [4]) [mm] | zone of inhibition at 60 µg/disc (Fusarium oxysporum [5]) [mm] | zone of inhibition at 100 µg/disc (Candida albicans [10]) [mm] | zone of inhibition at 40 µg/disc (Fusarium oxysporum [11]) [mm] | zone of inhibition at 60 µg/disc (Candida albicans [12]) [mm] | zone of inhibition at 100 µg/disc (Candida albicans [13]) [mm] | zone of inhibition at 60 µg/disc (Mucor [14]) [mm] | zone of inhibition at 60 µg/disc (Fusarium oxysporum [15]) [mm] | zone of inhibition at 100 µg/disc (Fusarium oxysporum [16]) [mm] | zone of inhibition at 40 µg/disc (Fusarium oxysporum [17]) [mm] | inhibition at 20 µg/mL (Benjaminiella poitrasii [19]) [%] | zone of inhibition at 40 µg/disc (Candida albicans [8]) [mm] | also measured |
| --- | --- | --- | --- | --- | --- | --- | --- | --- | --- | --- | --- | --- | --- | --- | --- | --- | --- | --- | --- | --- | --- |
| 60 | 60 | 40 | 40 | 76 | 40 | N#Cc1c(N)nc2c(c1-c1cccc(N)c1)C(=O)CCC2 | 3 | 10 | 5 | 3 | 6 | 2 | 3 | 6 | 7 | 3 | 5 | 2 | 95 |  | Activity (Candida albicans [8]): inactive; Activity (Candida albicans [20]): inactive; zone of inhibition at 40 µg/disc (Mucor [22]): 5 mm |
| 60 | 60 | 40 | 60 | 61 | 60 | CC(=O)N(C(C)=O)c1nc2c(c(-c3ccc(C)cc3)c1C#N)C(=O)CCC2 | 4 | 10 | 4 | 2 | 6 |  | 4 | 6 | 7 | 2 | 4 |  | 90 |  | Activity (Candida albicans [8]): inactive; Activity (Fusarium oxysporum [11]): inactive; Activity (Fusarium oxysporum [17]): inactive; Activity (Candida albicans [20]): inactive; zone of inhibition at 40 µg/disc (Mucor [22]): 3 mm |
| 40 | 40 | 60 | 40 | 91 | 40 | Cc1ccc(-c2c(C#N)c(N)nc3c2C(=O)CCC3)cc1 | 4 | 14 | 7 | 3 | 7 | 2 | 4 | 7 | 10 | 3 | 7 | 2 | 90 | 3 | zone of inhibition at 40 µg/disc (Candida albicans [20]): 3 mm; Activity (Mucor [22]): inactive |
| 40 | 40 | 60 | 40 | 81 | 40 | N#Cc1c(N)nc2c(c1-c1ccc(F)cc1)C(=O)CCC2 | 4 | 12 | 7 | 3 | 6 |  | 4 | 6 | 9 | 3 | 7 |  | 95 | 2 | Activity (Fusarium oxysporum [11]): inactive; Activity (Fusarium oxysporum [17]): inactive; zone of inhibition at 40 µg/disc (Candida albicans [20]): 2 mm; Activity (Mucor [22]): inactive |
| 40 | 40 | 60 | 20 | 81 | 20 | N#Cc1c(N)nc2c(c1-c1cccc([N+](=O)[O-])c1)C(=O)CCC2 | 4 | 15 | 7 | 4 | 7 | 3 | 4 | 7 | 9 | 4 | 7 | 3 | 85 | 3 | Activity (Hep 3B2 [23]): Toxic; Activity (MCF7 [24]): Toxic; Activity (Hep 3B2 [25]): Non-toxic; IC50 (MCF7 [26]): 293 µg/mL (≈ 952 µM); zone of inhibition at 40 µg/disc (Candida albicans [20]): 3 mm; Activity (Mucor [22]): inactive |
| 60 | 60 | 60 | 40 | 86 | 40 | N#Cc1c(N)nc2c(c1-c1ccccc1Cl)C(=O)CCC2 | 2 | 10 | 6 | 3 | 4 | 2 | 2 | 4 | 7 | 3 | 6 | 2 | 95 |  | Activity (Candida albicans [8]): inactive; Activity (Candida albicans [20]): inactive; Activity (Mucor [22]): inactive |
| 40 | 40 | 60 | 60 | 81 | 60 | N#Cc1c(N)nc2c(c1-c1ccc(Cl)cc1)C(=O)CCC2 | 3 | 10 | 7 | 4 | 5 |  | 3 | 5 | 7 | 4 | 7 |  | 95 | 2 | Activity (Fusarium oxysporum [11]): inactive; Activity (Fusarium oxysporum [17]): inactive; zone of inhibition at 40 µg/disc (Candida albicans [20]): 2 mm; Activity (Mucor [22]): inactive |
| 40 | 40 | 40 | 40 | 91 | 40 | CC(=O)Nc1nc2c(c(-c3cccc(N4C(=O)C=CC4=O)c3)c1C#N)C(=O)CCC2 | 2 | 11 | 6 | 2 | 7 | 2 | 2 | 7 | 9 | 2 | 6 | 2 | 95 | 2 | Activity (Hep 3B2 [23]): Toxic; Activity (MCF7 [24]): Toxic; Activity (Hep 3B2 [25]): Non-toxic; IC50 (MCF7 [26]): 50 µg/mL (≈ 125 µM); zone of inhibition at 40 µg/disc (Candida albicans [20]): 2 mm; zone of inhibition at 40 µg/disc (Mucor [22]): 8 mm |
| 40 | 40 | 40 | 40 |  | 40 | C[C@@H]1[C@H](O)[C@@H](C)/C=C/C=C/C=C/C=C/C=C/C=C/C=C/[C@H](O[C@@H]2O[C@H](C)[C@@H](O)[C@H](N)[C@@H]2O)C[C@@H]2O[C@](O)(C[C@@H](O)C[C@@H](O)[C@H](O)CC[C@@H](O)C[C@@H](O)CC(=O)O[C@H]1C)C[C@H](O)[C@H]2C(=O)O [AMPHOTERICIN B] | 7 | 10 | 9 | 6 | 12 | 3 | 7 | 12 | 7 | 6 | 9 | 2 |  | 4 | Activity (Hep 3B2 [23]): Toxic; Activity (MCF7 [24]): Toxic; Activity (Hep 3B2 [25]): Non-toxic; IC50 (MCF7 [26]): 60 µg/mL (≈ 64.9 µM); zone of inhibition at 40 µg/disc (Candida albicans [20]): 4 mm; zone of inhibition at 40 µg/disc (Mucor [22]): 5 mm |
